Peptide text beside a SMILES is read from it.
Target: T1, Signal transducer and activator of transcription 6 (Homo sapiens, UniProt P42226)
T1 sequence (P42226 whole entry): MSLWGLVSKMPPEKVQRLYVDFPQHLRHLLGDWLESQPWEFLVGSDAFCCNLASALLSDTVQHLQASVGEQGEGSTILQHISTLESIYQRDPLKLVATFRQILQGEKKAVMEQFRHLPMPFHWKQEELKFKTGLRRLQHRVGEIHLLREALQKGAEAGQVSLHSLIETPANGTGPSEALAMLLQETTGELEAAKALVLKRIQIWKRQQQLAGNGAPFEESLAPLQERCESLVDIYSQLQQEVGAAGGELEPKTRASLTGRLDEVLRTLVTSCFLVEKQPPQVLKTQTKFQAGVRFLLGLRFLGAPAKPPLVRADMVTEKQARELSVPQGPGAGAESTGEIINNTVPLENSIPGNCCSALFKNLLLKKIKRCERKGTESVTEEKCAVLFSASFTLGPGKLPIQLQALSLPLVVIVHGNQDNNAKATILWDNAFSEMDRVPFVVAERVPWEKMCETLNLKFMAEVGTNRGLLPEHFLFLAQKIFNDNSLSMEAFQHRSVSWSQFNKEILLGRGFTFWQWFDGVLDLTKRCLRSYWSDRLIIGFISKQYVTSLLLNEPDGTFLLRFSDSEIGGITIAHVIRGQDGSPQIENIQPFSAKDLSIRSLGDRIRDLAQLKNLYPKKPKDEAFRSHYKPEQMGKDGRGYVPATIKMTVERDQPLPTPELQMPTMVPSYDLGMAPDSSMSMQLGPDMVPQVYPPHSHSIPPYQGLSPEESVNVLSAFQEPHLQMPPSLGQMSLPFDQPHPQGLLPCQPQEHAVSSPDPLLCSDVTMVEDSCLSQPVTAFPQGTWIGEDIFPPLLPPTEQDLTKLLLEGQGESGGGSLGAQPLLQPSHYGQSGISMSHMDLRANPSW
Test: Inhibition of STAT6 (unknown origin) expressed in Escherichia coli using FAM-Ala-pTyr-Lys-ProPhe-Gln-Asp-Leu-Ile-NH2 as substrate by fluorescence polarization assay
Procedure, shortened: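 His6-tagged STAT6 construct (coiled-coil, DNA-binding, linker and SH2 domains), purified by nickel IMAC; competitive FP binding. STAT6 at 480 nM mixed with 20 nM FAM-labelled phosphopeptide probe, then equal volume of serially diluted peptides (from 200 μM) added. Buffer: 50 mM NaCl, 10 mM Hepes, 1 mM Na4EDTA, 2 mM DTT, 1% NP-40. mP plotted against log concentration; IC50 by nonlinear regression; triplicate, three probe preparations; mean ± SD.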

SMILES | IC50
C/C(=C\C(=O)N[C@H](C(=O)N(C)[C@@H](C)C(=O)N(C)c1ccccc1)C(C)(C)C)c1ccc(OP(=O)(O)O)cc1 | 480 nM
CC(C)(C)[C@H](NC(=O)/C=C/c1ccc(OP(=O)(O)O)cc1)C(=O)N1CCC[C@H]1C(=O)Nc1ccccc1 | 1250 nM
CC[C@H](C)[C@H](NC(=O)[C@H](CC(C)C)NC(=O)[C@H](CC(=O)O)NC(=O)[C@H](CCC(N)=O)NC(=O)[C@H](Cc1ccccc1)NC(=O)[C@@H]1CCCN1C(=O)[C@H](CCCCN)NC(=O)[C@H](Cc1ccc(OP(=O)(O)O)cc1)NC(C)=O)C(N)=O (HELM PEPTIDE1{[ac].[O=C([C@H](Cc1ccc(OP(=O)(O)O)cc1)N[*:1])[*:2]].K.P.F.Q.D.L.I.[am]}$$$$V2.0) | 1800 nM
CC(=O)N[C@@H](Cc1ccc(OP(=O)(O)O)cc1)C(=O)N[C@@H](CCCCN)C(=O)N1CCC[C@H]1C(=O)N[C@@H](Cc1ccccc1)C(=O)N[C@@H](CCC(N)=O)C(=O)N[C@@H](CC(=O)O)C(N)=O (HELM PEPTIDE1{[ac].[O=C([C@H](Cc1ccc(OP(=O)(O)O)cc1)N[*:1])[*:2]].K.P.F.Q.D.[am]}$$$$V2.0) | 4500 nM
C/C(=C\C(=O)N[C@H](C(=O)N(C)CC(=O)N(C)c1ccccc1)C(C)(C)C)c1ccc(OP(=O)(O)O)cc1 | 270 nM
CC(=O)N[C@@H](Cc1ccc(OP(=O)(O)O)cc1)C(=O)N[C@@H](CCCCN)C(=O)N1CCC[C@H]1C(N)=O (HELM PEPTIDE1{[ac].[O=C([C@H](Cc1ccc(OP(=O)(O)O)cc1)N[*:1])[*:2]].K.P.[am]}$$$$V2.0) | 5200 nM
CC(C)(C)[C@H](NC(=O)/C=C/c1ccc(OP(=O)(O)O)cc1)C(=O)N1CCC[C@H]1C(=O)N(c1ccccc1)c1ccc(I)cc1 | 44 nM
C/C(=C\C(=O)N[C@H](C(=O)N1CCC[C@H]1C(=O)N(C)c1ccccc1)C(C)(C)C)c1ccc(OP(=O)(O)O)cc1 | 120 nM
C/C(=C\C(=O)N[C@H](C(=O)N1CCCC1/C=C/c1ccccc1)C(C)(C)C)c1ccc(OP(=O)(O)O)cc1 (some centres undefined) | 3430 nM
C/C(=C\C(=O)N[C@H](C(=O)N1CCC[C@H]1C(=O)N(C)C)C(C)(C)C)c1ccc(OP(=O)(O)O)cc1 | 740 nM
NCCCC[C@H](NC(=O)/C=C/c1ccc(OP(=O)(O)O)cc1)C(=O)N1CCC[C@H]1C(=O)N[C@@H](Cc1ccccc1)C(N)=O | 8600 nM
CC(=O)N[C@@H](Cc1ccc(OP(=O)(O)O)cc1)C(=O)N[C@@H](CCCCN)C(=O)N1CCC[C@H]1C(=O)N[C@@H](Cc1ccccc1)C(N)=O (HELM PEPTIDE1{[ac].[O=C([C@H](Cc1ccc(OP(=O)(O)O)cc1)N[*:1])[*:2]].K.P.F.[am]}$$$$V2.0) | 6100 nM
C/C(=C\C(=O)N[C@H](C(=O)N1CCC[C@H]1C(=O)NCCc1ccccc1)C(C)(C)C)c1ccc(OP(=O)(O)O)cc1 | 250 nM
CC(=O)N[C@@H](Cc1ccc(OP(=O)(O)O)cc1)C(=O)N[C@@H](CCCCN)C(=O)N1CCC[C@H]1C(=O)N[C@@H](Cc1ccccc1)C(=O)N[C@@H](CCC(N)=O)C(N)=O (HELM PEPTIDE1{[ac].[O=C([C@H](Cc1ccc(OP(=O)(O)O)cc1)N[*:1])[*:2]].K.P.F.Q.[am]}$$$$V2.0) | 4200 nM
C/C(=C\C(=O)N[C@H](C(=O)N1CCCC1CN(C)c1ccccc1)C(C)(C)C)c1ccc(OP(=O)(O)O)cc1 (some centres undefined) | 410 nM
CC(C)(C)[C@H](NC(=O)c1cc2cc(OP(=O)(O)O)ccc2[nH]1)C(=O)N1CCC[C@H]1C(=O)N(c1ccccc1)c1ccc(I)cc1 | 140 nM
C/C(=C\C(=O)N[C@H](C(=O)N1CCC[C@H]1C(=O)N(c1ccccc1)c1ccc(I)cc1)C(C)(C)C)c1ccc(OP(=O)(O)O)cc1 | 28 nM
CC(=O)N[C@@H](Cc1ccc(OP(=O)(O)O)cc1)C(=O)N[C@@H](CCCCN)C(=O)N1CCC[C@H]1C(=O)N[C@@H](Cc1ccccc1)C(=O)N[C@@H](CCC(N)=O)C(=O)N[C@@H](CC(=O)O)C(=O)N[C@@H](CC(C)C)C(N)=O (HELM PEPTIDE1{[ac].[O=C([C@H](Cc1ccc(OP(=O)(O)O)cc1)N[*:1])[*:2]].K.P.F.Q.D.L.[am]}$$$$V2.0) | 2400 nM
C/C(=C\C(=O)N[C@H](C(=O)N1CCCC1/C=C/CCc1ccccc1)C(C)(C)C)c1ccc(OP(=O)(O)O)cc1 (some centres undefined) | 540 nM

From ChEMBL document CHEMBL3739303, “Targeting the Src Homology 2 (SH2) Domain of Signal Transducer and Activator of Transcription 6 (STAT6) with Cell-Permeable, Phosphatase-Stable Phosphopeptide Mimics Potently Inhibits Tyr641 Phosphorylation and Transcriptional Activity” (J Med Chem, 2015)
